Experimental data gathered from unrelated publications.
Compare with care: the assays were run in different laboratories.
Target: TRAF2 and NCK-interacting protein kinase (TNIK, Homo sapiens, UniProt Q9UKE5)

| Compound | test | conditions | remaining binding [%] |
| --- | --- | --- | --- |
| COc1cnc(Nc2cccc(S(N)(=O)=O)c2)nc1N1CCN(c2ccccc2)C(=O)C1 | binding, competition with immobilised ligand | 1 µM | 76 |
| C[C@H]1CCN(c2nccc(-c3cnn4ncccc34)n2)C1 | binding | 1 µM | 100 |
| CN([C@@H]1CCc2c(CC(=O)O)c3cc(S(C)(=O)=O)ccc3n2C1)S(=O)(=O)c1ccc(F)cc1 | cell-free assay, competition with immobilised ligand | 1 µM | 100 |
| N[C@H]1CCN(c2nccc(-c3cnn4ncccc34)n2)C1 | binding | 1 µM | 80 |
| c1cncc(-c2cccc(Nc3nccc(NC4CCCCC4)n3)c2)c1 | binding, competition with immobilised ligand | 10 µM | 33 |
| Cc1cnn2ncc(-c3ccnc(N(C)C)n3)c2c1 | binding | 1 µM | 80 |
| CNC(=O)[C@@H]1CC[C@@H](n2c(-c3ccc4cnccc4c3)nc3ccc(C(=O)NCc4cccc(C(N)=O)c4)cc32)C1 | binding, competition with immobilised ligand | 1 µM | 90 |
| CC(=O)Nc1c(C(C)=O)c(=O)n(C)c2nc(-c3ccc(Cl)cc3Cl)c(-c3ccc(Cl)cc3)cc12 | cell-free assay, competition with immobilised ligand | 1 µM | 100 |
| CN(C)c1nccc(-c2cnn3ncccc23)n1 | binding | 1 µM | 100 |
| Cc1cc(C)c(-n2ccn3nc(-c4cccnc4)cc23)cc1NC(=O)c1cc(C#N)cc(S(F)(F)(F)(F)F)c1 | cell-free assay, competition with immobilised ligand | 0.1 µM | 97.4 |
| FC(F)(F)Oc1cccc(-c2cnc3ccc(-c4ccncc4)nn23)c1 | binding, competition with immobilised ligand | 5 µM | 29 |
| F[C@@H]1CCN(c2nccc(-c3cnn4ncccc34)n2)C1 | binding | 1 µM | 100 |
| C[C@@H](c1ccc(-n2cnc3c(N)ncnc32)cc1)N1CCc2nn(C)c(Cc3ccccc3)c2C1=O | binding, competition with immobilised ligand | 0.1 µM | 76 |
| CN(CCCC(F)(F)F)c1nccc(-c2cnn3ncccc23)n1 | binding | 1 µM | 100 |
| O=C(c1ccc(Nc2ncc(Cl)c(-c3cc4ccccc4s3)n2)cc1)N1CCC(N2CCCC2)CC1 | binding, competition with immobilised ligand | 1 µM | 73 |
| CCC(=O)N[C@@H]1CC[C@H](C(=O)N(C)c2ccc(-c3nc4ccccc4o3)cc2)C1 | cell-free assay, competition with immobilised ligand | 1 µM | 100 |
| O=C(c1ccc(Nc2nccc(-c3cc4ccccc4s3)n2)cc1)N1CCC(N2CCCC2)CC1 | binding, competition with immobilised ligand | 1 µM | 79 |
| CC1=C(C#N)C(c2ccc3c(c2)c(NC(=O)c2ccccc2C)nn3C)C(C#N)=C(C)N1 | cell-free assay, competition with immobilised ligand | 1 µM | 98 |
| O=C(Nc1c[nH]nc1C(=O)NC1CCNCC1)c1cc(F)cc(F)c1 | binding, competition with immobilised ligand | 1 µM | 100 |
| Cc1cnc(Nc2ccc(C(=O)N3CCC(N4CCCC4)CC3)cc2)nc1-c1cc2ccccc2s1 | binding, competition with immobilised ligand | 1 µM | 68 |
| CNC(=O)Nc1ccc2c(c1)CC[C@@]21OC(=O)N(CC(=O)N(Cc2ccc(F)cc2)[C@@H](C)C(F)(F)F)C1=O | cell-free assay, competition with immobilised ligand | 1 µM | 93 |
